{"source": "paper PMC8049015", "about": "(Journal of Clinical Pharmacology, 2020)", "key": {"[1]": {"tested_on": "subjects with moderate to severe atopic dermatitis", "assay": "Phase 2b dose‐ranging study, observed efficacy in week 16", "assay_type": "in vivo, human", "conditions": "week 16, NRI"}, "[2]": {"conditions": "7.5, 15, 30 mg once daily, 16 weeks; cited from earlier work"}, "[3]": {"conditions": "cited from earlier work"}, "[4]": {"tested_on": "subjects with moderate to severe RA", "conditions": "cited from earlier work"}, "[5]": {"tested_on": "subjects with moderate to severe atopic dermatitis", "conditions": "week 16, placebo 23%, cited from earlier work"}, "[6]": {"tested_on": "subjects with moderate to severe atopic dermatitis", "assay": "Exposure‐response logistic regression models", "assay_type": "in vivo, human", "conditions": "logit scale; week 16, NRI; estimate", "how_it_was_run": "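Week-16 EASI-75, EASI-90 and IGA 0/1 responses from 167 phase 2b adults were each fitted by logistic regression with an Emax link, with estimates on the logit scale. The exposure was individual steady-state Cavg from empirical Bayesian population-PK parameters. Drug effect was tested by likelihood ratio at P < .01. Covariates were selected stepwise (entry P < .01, removal P < .001). Models were chosen by AIC, fit and precision.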"}, "[7]": {"assay_type": "in vivo, human", "conditions": "steady state, median (5th to 95th percentiles), model‐predicted", "how_it_was_run": "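Plasma exposures at steady state over a dosing interval (median, 5th–95th percentiles) were predicted by a 2-compartment population-PK model for the oral extended-release once-daily regimens. Absorption was mixed zero- and first-order with a lag time. Sparse samples from weeks 2 and 4 (predose) and weeks 8, 12 and 16 (any time) were assayed by validated LC-MS.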"}, "[8]": {"tested_on": "moderate to severe atopic dermatitis", "conditions": "phase 3 studies; cited from earlier work"}, "[9]": {"conditions": "15 mg once daily extended‐release"}}, "note": "Like-named read-outs stand apart in the source and are kept apart here. Marks after values point to notes of the source that are not given here."}
{"molecule": "CC[C@@H]1CN(C(=O)NCC(F)(F)F)C[C@@H]1c1cnc2cnc3[nH]ccc3n12", "note": "[upadacitinib]", "values": [{"measurement": "Observed percentage of subjects achieving EASI‐75", "setting": "[1]; 7.5 mg once daily", "value": "[29] %"}, {"measurement": "Observed percentage of subjects achieving EASI‐90", "setting": "[1]; 7.5 mg once daily", "value": "[14] %"}, {"measurement": "Observed percentage of subjects achieving IGA 0/1", "setting": "[1]; 7.5 mg once daily", "value": "[14] %"}, {"measurement": "Observed percentage of subjects achieving EASI‐90", "setting": "[1]; 15 mg once daily", "value": "[26] %"}, {"measurement": "Observed percentage of subjects achieving IGA 0/1", "setting": "[1]; 15 mg once daily", "value": "[31] %"}, {"measurement": "Observed percentage of subjects achieving EASI‐90", "setting": "[1]; 30 mg once daily", "value": "[50] %"}, {"measurement": "Observed percentage of subjects achieving IGA 0/1", "setting": "[1]; 30 mg once daily", "value": "[50] %"}, {"measurement": "Dose relationship for serious infections or overall incidence of adverse events", "setting": "[2]", "value": "no dose relationship was observed"}, {"measurement": "Dose‐limiting safety events", "setting": "[2]", "value": "No dose‐limiting safety events were observed"}, {"measurement": "Oral bioavailability of the extended‐release tablet relative to the same dose of the immediate‐release formulation", "setting": "[3]", "value": 76, "unit": "%"}, {"measurement": "Dose proportionality of plasma exposure", "setting": "[3]; over the evaluated dose range across clinical studies", "value": "approximately dose proportional"}, {"measurement": "Accumulation with repeated dosing", "setting": "[3]; twice daily immediate‐release or once daily extended‐release", "value": "no significant accumulation"}, {"measurement": "Estimated increase in the percentage of subjects achieving ACR 20/50/70 responses or DAS‐28 low disease activity and clinical remission, 30 mg once daily compared with 15 mg once daily exposures", "setting": "[4]", "value": "< 5", "unit": "%"}, {"measurement": "Mean improvement in EASI from baseline", "setting": "[5]; 7.5 mg once daily", "value": 39, "unit": "%"}, {"measurement": "Mean improvement in EASI from baseline", "setting": "[5]; 15 mg once daily", "value": 62, "unit": "%"}, {"measurement": "Mean improvement in EASI from baseline", "setting": "[5]; 30 mg once daily", "value": 74, "unit": "%"}, {"measurement": "Emax, probability of achieving EASI‐75", "setting": "[6]", "value": "5.35 (17% ^a )"}, {"measurement": "Emax, probability of achieving EASI‐90", "setting": "[6]", "value": "6.2 (13% ^a )"}, {"measurement": "Emax, probability of achieving IGA 0/1", "setting": "[6]", "value": "5.78 (12% ^a )"}, {"measurement": "Cmin", "setting": "[7]; 7.5 mg once daily extended‐release", "value": "2.0 (0.56‐6.2) ng/mL"}, {"measurement": "Cmax", "setting": "[7]; [9]", "value": "41.2 (27.7‐65.8) ng/mL"}, {"measurement": "Cmin", "setting": "[7]; [9]", "value": "2.7 (1.2‐11.3) ng/mL"}, {"measurement": "Cmin", "setting": "[7]; 30 mg once daily extended‐release", "value": "6.6 (2.1‐22.1) ng/mL"}]}
{"molecule": "dupilumab", "values": [{"measurement": "Patients who achieved no or almost no disease activity", "setting": "[8]", "value": "< 40", "unit": "%"}]}
